By IC50 is commonly meant the concentration needed to halve the response being measured. For orientation: inhibition in vivo means the change of the read-out against control, counted positive when it falls.

We go through 2 compounds from ChEMBL document CHEMBL3085664, “Structure-activity relationship of imidazopyridinium analogues as antagonists of neuropeptide s receptor” (J Med Chem, 2013).

For data set [1], the target named is T1, Neuropeptide S receptor (Homo sapiens, UniProt Q6W5P4).
T1 sequence (Q6W5P4 whole entry): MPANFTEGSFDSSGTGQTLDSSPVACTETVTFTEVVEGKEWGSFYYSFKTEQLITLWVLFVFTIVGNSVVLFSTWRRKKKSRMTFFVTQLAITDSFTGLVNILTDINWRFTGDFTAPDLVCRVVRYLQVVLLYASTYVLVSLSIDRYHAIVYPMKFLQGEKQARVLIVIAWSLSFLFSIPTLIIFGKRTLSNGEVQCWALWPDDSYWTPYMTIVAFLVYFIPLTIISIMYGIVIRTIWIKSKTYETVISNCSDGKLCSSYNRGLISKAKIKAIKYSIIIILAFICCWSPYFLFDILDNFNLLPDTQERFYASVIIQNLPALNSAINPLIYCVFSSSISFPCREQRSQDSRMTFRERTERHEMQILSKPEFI
The data set is described as follows: Antagonist activity at neuropeptide S receptor (unknown origin) expressed in CHO cells assessed as inhibition of NPS-induced ERK activation after 20 mins by HTRF assay. Type of data set: cell-based.

For data set [2], the target named is T1, Neuropeptide S receptor. The data set is described as follows: Antagonist activity at neuropeptide S receptor (unknown origin) expressed in CHO cells assessed as inhibition of NPS-induced calcium mobilization after 10 mins by fluorescence assay. Type of data set: functional, cell-based. Conditions: read-out: IC50. Summed up: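 CHO-NPSR cells, 2000/well in 1536-well plates, incubated overnight, then loaded with no-wash calcium dye for 1 h at 37°C. Compound in DMSO was added for 10 min. Baseline fluorescence was recorded 6 s at 1 Hz, then EC80 NPS in stimulation buffer was added and recording continued 4 min at 1 Hz on a kinetic reader. IC50 is the mean with SD of two independent experiments in duplicate.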

The target in data set [3] is T1, Neuropeptide S receptor. As to the kind of experiment: Antagonist activity at neuropeptide S receptor (unknown origin) expressed in CHO cells assessed as cAMP level after 30 mins by […] assay. Type of data set: functional, cell-based. Particulars: read-out: IC50. Summed up:
(§1)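 CHO cells stably expressing NPSR, 1800 cells/well in 1536-well format, seeded overnight at 37°C in medium without Geneticin. Stimulation buffer (PBS, 0.1% BSA, 0.05% Tween-20, 500µM Ro 20-1724, EC80 NPS) was added for 30 min at 37°C. cAMP was read by HTRF (d2-cAMP/cryptate anti-cAMP in lysis buffer, 30 min). IC50 is the mean with SD of two independent experiments, each run in duplicate.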
Background: cAMP levels reflect the balance of adenylyl cyclase and phosphodiesterase activity.

Data set [4] is described as follows: Chemical stability of the compound in phosphate-buffered saline after 48 hrs. The class given is physicochemical. Conditions: buffer. Summed up: (§2)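 Compound was held in Hank's balanced buffer solution or PBS for 48 hours and checked for decomposition to other species.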
Data set [5] in a line: Chemical stability of the compound in HBBS buffer after 48 hrs. Type of data set: physicochemical. Summed up: as §2
Data set [6] addresses T1, Neuropeptide S receptor. As to the kind of experiment: Displacement of [125I]Tyr10-NPS from neuropeptide S receptor (unknown origin). Summed up: (§3)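 Whole CHO cells stably expressing human NPSR at 90–95% confluency in 24-well plates. Cells were incubated with 0.15 nM [125I]Y10-NPS plus increasing compound or unlabeled NPS in DMEM/0.1% BSA, 20°C, 1.5 hr. Nonspecific binding was defined with 1 µM unlabeled human NPS. Cells were washed, lysed in 1 N NaOH and counted by liquid scintillation. IC50 from one experiment in duplicate.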
(In general: In a radioligand displacement assay an active substance lowers the binding of a labelled ligand.)

For data set [7], the target named is T1, Neuropeptide S receptor. As to the kind of experiment: Antagonist activity at neuropeptide S receptor (unknown origin) assessed as cAMP level by cell based assay. The class given is functional. Summed up:
as §1

Data set [8] concerns the target T1, Neuropeptide S receptor. The data set is described as follows: Antagonist activity at neuropeptide S receptor (unknown origin) assessed as intracellular calcium level by cell based assay. The class given is functional. The method, boiled down:
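CHO cells stably expressing NPSR were seeded at 2000 cells/well and incubated overnight at 37 °C, 5% CO2. They were loaded with no-wash calcium dye for 1 h, then preincubated with compound in DMSO for 10 min. Stimulation used NPS at EC80 in PBS/0.1% BSA/0.05% Tween-20 with 500 µM Ro 20-1724. Kinetic fluorescence was read at 1 Hz: 6 s baseline, then 4 min. IC50 is the mean ± SD of two independent experiments, each in duplicate.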

The nature of data set [9]: Metabolic stability in mouse liver microsomes assessed as compound remaining after 60 mins in absence NADPH. Particulars: read-out: Stability. The class given is ADME, Microsome. The method, boiled down: (§4)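 Compound was incubated with mouse liver microsomes, and percent parent remaining was determined at 15, 30 and 60 min. Values are means from a single experiment run in duplicate.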
Background: Liver microsomes are a subcellular fraction often used to study metabolism.

Data set [10] can be described thus: Metabolic stability in mouse liver microsomes assessed as compound remaining after 30 mins in absence NADPH. Type of data set: ADME, Microsome. Conditions: read-out: Stability. The method, boiled down: as §4
Data set [11] in a line: Metabolic stability in mouse liver microsomes assessed as compound remaining after 15 mins in absence NADPH. Type of data set: ADME, Microsome. Conditions: read-out: Stability. The method, boiled down: as §4
Data set [12] in a line: Metabolic stability in mouse liver microsomes assessed as compound remaining after 60 mins in presence NADPH. The class given is ADME, Microsome. Particulars: read-out: Stability. Summed up: as §4
Data set [13] is described as follows: Metabolic stability in mouse liver microsomes assessed as compound remaining after 30 mins in presence NADPH. Type of data set: ADME, Microsome. Conditions: read-out: Stability. Summed up:
as §4

A short description of data set [14]: Metabolic stability in mouse liver microsomes assessed as compound remaining after 15 mins in presence NADPH. Type of data set: ADME, Microsome. Particulars: read-out: Stability. Summed up:
as §4

Data set [15] concerns the target T1, Neuropeptide S receptor. As to the kind of experiment: Displacement of [125I]Tyr10-NPS from human neuropeptide S receptor expressed in CHO cells after 1.5 hrs by liquid scintillation counting. Type of data set: cell-based. The method, boiled down: as §3
The nature of data set [16]: Drug level in mouse brain after 15 mins. Type of data set: ADME, tissue-based. Conditions: read-out: Drug uptake.
A short description of data set [17]: Drug level in mouse brain after 2 hrs. Conditions: read-out: Drug uptake. The class given is ADME, tissue-based.
Data set [18] relates to Mus musculus. As to the kind of experiment: Inhibition of NPS-induced hyperlocomotion in mouse at 50 mg/kg, ip after 90 mins. Type of data set: functional. Particulars: 1.5 h, route intraperitoneal.

The structures appear in SMILES notation.

Regarding `Cc1c(P(=S)(c2ccccc2)c2ccccc2)[n+]2ccccc2n1C.[I-]`, the IC50 in data set [1] was 30 nM; in [2] it was 51 nM; in data set [3] it was 1700 nM; in data set [6], 84 nM; in data set [7] it was 1700 nM; in data set [8], 51 nM. The Stability result in data set [4] and in data set [5] was “Stable” in each case.

As to `O=C(NCc1ccc(F)cc1)N1CCN2C(=O)OC(c3ccccc3)(c3ccccc3)C2C1` (centres undefined), the values for the remaining at 1 h in [9] and in data set [12] were 101% and 2%, respectively. In addition, the remaining at 0.5 h in data set [10] was determined as 96%; in data set [13] it was 9%. In addition, the figures for the remaining at 0.25 h in data set [11] and in data set [14] were 105% and 29%, respectively. The 50% inhibitory concentration (IC50) in [15] amounted to 25 nM; in data set [1], 14 nM; in [2] it was 420 nM; in data set [3] it was 5.3 nM; in [6], 48 nM; in [7], 420 nM. Also, the IC50 in data set [8] is 28 nM. Besides, in data set [16], the concentration at 0.25 h worked out at 6 µM. In addition, in [17], the concentration at 2 h was 2 µM. The compound further returned an inhibition in vivo at 50 mg/kg in data set [18] of 50%.
